According to ChEMBL document CHEMBL3877264, “Quinolidene-rhodanine conjugates: Facile synthesis and biological evaluation” (Eur J Med Chem, 2017):
≈ marks a conversion by molar mass, not a printed value.

Experiments:
Type in all cases: functional
Escherichia coli [1] = experiment: Antibacterial activity against Escherichia coli NCIM 2688 measured after 8 hrs; conditions: NCIM 2688, 8 h
In short: (§1)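 Bacteria grown in LB at 37 °C and 180 rpm to OD 1. Compounds added to wells, then 0.1% inoculum of 1 OD culture (620 nm). Growth read as OD at 620 nm after 8 h for gram-negative and after 12 h for gram-positive strains.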

Pseudomonas fluorescens [2] = experiment: Antibacterial activity against Pseudomonas fluorescens NCIM 2036 measured after 8 hrs; conditions: NCIM 2036, 8 h; in short: as §1
Staphylococcus aureus [3] = experiment: Antibacterial activity against of Staphylococcus aureus NCIM 2010 measured after 12 hrs; conditions: NCIM 2010, 12 h; in short: as §1
Bacillus subtilis [4] = experiment: Antibacterial activity against Bacillus subtilis NCIM 2079 measured after 12 hrs; conditions: NCIM 2079, 12 h; in short: as §1
[5] = Antifungal activity against Fusarium oxysporum NCIM 1332 by standard agar method
In short: (§2)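 MICs determined by standard agar method; DMSO as solvent control.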

Staphylococcus aureus [6] = experiment: Growth inhibition of Staphylococcus aureus NCIM 2010 at 30 ug/ml measured after 12 hrs relative to control; conditions: NCIM 2010, 12 h, read-out: GI; in short: as §1
Bacillus subtilis [7] = experiment: Growth inhibition of Bacillus subtilis NCIM 2079 at 30 ug/ml measured after 12 hrs relative to control; conditions: NCIM 2079, 12 h, read-out: GI; in short: as §1
Staphylococcus aureus [8] = experiment: Growth inhibition of Staphylococcus aureus NCIM 2010 at 10 ug/ml measured after 12 hrs relative to control; conditions: NCIM 2010, 12 h, read-out: GI; in short: as §1
Staphylococcus aureus [9] = experiment: Growth inhibition of Staphylococcus aureus NCIM 2010 at 3 ug/ml measured after 12 hrs relative to control; conditions: NCIM 2010, 12 h, read-out: GI; in short: as §1
Bacillus subtilis [10] = experiment: Growth inhibition of Bacillus subtilis NCIM 2079 at 10 ug/ml measured after 12 hrs relative to control; conditions: NCIM 2079, 12 h, read-out: GI; in short: as §1
Bacillus subtilis [11] = experiment: Growth inhibition of Bacillus subtilis NCIM 2079 at 3 ug/ml measured after 12 hrs relative to control; conditions: NCIM 2079, 12 h, read-out: GI; in short: as §1
Escherichia coli [12] = experiment: Growth inhibition of Escherichia coli NCIM 2688 at 30 ug/ml measured after 8 hrs relative to control; conditions: NCIM 2688, 8 h, read-out: GI; in short: as §1
Escherichia coli [13] = experiment: Growth inhibition of Escherichia coli NCIM 2688 at 10 ug/ml measured after 8 hrs relative to control; conditions: NCIM 2688, 8 h, read-out: GI; in short: as §1
Escherichia coli [14] = experiment: Growth inhibition of Escherichia coli NCIM 2688 at 3 ug/ml measured after 8 hrs relative to control; conditions: NCIM 2688, 8 h, read-out: GI; in short: as §1
Pseudomonas fluorescens [15] = experiment: Growth inhibition of Pseudomonas fluorescens NCIM 2036 at 30 ug/ml measured after 8 hrs relative to control; conditions: NCIM 2036, 8 h, read-out: GI; in short: as §1
Pseudomonas fluorescens [16] = experiment: Growth inhibition of Pseudomonas fluorescens NCIM 2036 at 10 ug/ml measured after 8 hrs relative to control; conditions: NCIM 2036, 8 h, read-out: GI; in short: as §1
Pseudomonas fluorescens [17] = experiment: Growth inhibition of Pseudomonas fluorescens NCIM 2036 at 3 ug/ml measured after 8 hrs relative to control; conditions: NCIM 2036, 8 h, read-out: GI; in short: as §1
[18] = system: Mycobacterium tuberculosis; experiment: Growth inhibition of Mycobacterium bovis BCG ATCC 35743 at dormant stage at 30 ug/ml measured after 12 days by nitrate reductase dye based two fold dilution method relative to control; conditions: BCG str. ATCC 35743, 288 h, read-out: GI
In short: (§3)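 M. bovis BCG was grown in Dubos medium and assayed in Mycobacterium pheli minimal medium (pH 6.6), with compounds from DMSO stocks. Incubation lasted 8 days for active and 12 days for dormant cultures. Viability was read by nitrate reductase at 540 nm against cell-free blanks, with vehicle set as 100% growth. Primary screen was at 30, 10 and 3 µg/ml, in triplicate, mean ± SD. MIC was taken from dose-response curves.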

[19] = system: Mycobacterium tuberculosis; experiment: Growth inhibition of Mycobacterium bovis BCG ATCC 35743 at dormant stage at 10 ug/ml measured after 12 days by nitrate reductase dye based two fold dilution method relative to control; conditions: BCG str. ATCC 35743, 288 h, read-out: GI; in short: as §3
[20] = system: Mycobacterium tuberculosis; experiment: Growth inhibition of Mycobacterium bovis BCG ATCC 35743 at dormant stage at 3 ug/ml measured after 12 days by nitrate reductase dye based two fold dilution method relative to control; conditions: BCG str. ATCC 35743, 288 h, read-out: GI; in short: as §3
[21] = system: Mycobacterium tuberculosis; experiment: Growth inhibition of Mycobacterium bovis BCG ATCC 35743 at active stage measured after 8 days by nitrate reductase dye based two fold dilution method; conditions: BCG str. ATCC 35743, 192 h; in short: as §3
[22] = system: Mycobacterium tuberculosis; experiment: Growth inhibition of Mycobacterium tuberculosis H37Ra ATCC 25177 at dormant stage measured after 12 days by XTT dye based two fold dilution method; conditions: H37Ra ATCC 25177, 288 h
In short: (§4)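 MTB H37Ra was grown in Dubos medium, then exposed in Mycobacterium pheli minimal medium (pH 6.6) to compounds dissolved in DMSO. The assay ended on day 8 (active) or day 12 (dormant). Viable cells were measured by XTT reduction menadione assay at 470 nm, blank-corrected, relative to vehicle control. Triplicates were expressed as mean ± SD. MIC came from dose-response curves.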

[23] = system: Mycobacterium tuberculosis; experiment: Growth inhibition of Mycobacterium bovis BCG ATCC 35743 at dormant stage measured after 12 days by nitrate reductase dye based two fold dilution method; conditions: BCG str. ATCC 35743, 288 h; in short: as §3
[24] = system: Mycobacterium tuberculosis; experiment: Growth inhibition of Mycobacterium tuberculosis H37Ra ATCC 25177 at active stage measured after 8 days by XTT dye based two fold dilution method; conditions: H37Ra ATCC 25177, 192 h; in short: as §4
Candida albicans = experiment: Antifungal activity against Candida albicans NCIM 3471 by standard agar method; in short: as §2
Aspergillus niger = experiment: Antifungal activity against Aspergillus niger NCIM 1196 by standard agar method; in short: as §2
[25] = Antifungal activity against Cryptococcus neoformans NCIM 576 by standard agar method; in short: as §2
Aspergillus flavus = experiment: Antifungal activity against Aspergillus flavus NCIM 539 by standard agar method; in short: as §2

Row | Structure (SMILES) | MIC (Escherichia coli [1]) | MIC (Pseudomonas fluorescens [2]) | MIC (Staphylococcus aureus [3]) | MIC (Bacillus subtilis [4]) | MIC [5] | inhibition of growth at 30 µg/mL (Staphylococcus aureus [6]) | inhibition of growth at 30 µg/mL (Bacillus subtilis [7]) | inhibition of growth at 10 µg/mL (Staphylococcus aureus [8]) | inhibition of growth at 3 µg/mL (Staphylococcus aureus [9]) | inhibition of growth at 10 µg/mL (Bacillus subtilis [10]) | inhibition of growth at 3 µg/mL (Bacillus subtilis [11]) | inhibition of growth at 30 µg/mL (Escherichia coli [12]) | inhibition of growth at 10 µg/mL (Escherichia coli [13]) | inhibition of growth at 3 µg/mL (Escherichia coli [14]) | inhibition of growth at 30 µg/mL (Pseudomonas fluorescens [15]) | inhibition of growth at 10 µg/mL (Pseudomonas fluorescens [16]) | inhibition of growth at 3 µg/mL (Pseudomonas fluorescens [17]) | MIC (Candida albicans) | MIC (Aspergillus niger) | MIC [25] | further results
1 | NC[C@H]1O[C@H](O[C@H]2[C@H](O)[C@@H](O[C@H]3O[C@H](CO)[C@@H](O)[C@H](N)[C@H]3O)[C@H](N)C[C@@H]2N)[C@H](O)[C@@H](O)[C@@H]1O [KANAMYCIN] | 0.67 µg/mL (≈ 1.38 µM) | 0.012 µg/mL (≈ 0.0248 µM) | 16 µg/mL (≈ 33 µM) | 0.25 µg/mL (≈ 0.516 µM) | – | – | – | – | – | – | – | – | – | – | – | – | – | – | – | – | –
2 | CC1(C)S[C@@H]2[C@H](NC(=O)[C@H](N)c3ccccc3)C(=O)N2[C@H]1C(=O)O [AMPICILLIN] | 0.41 µg/mL (≈ 1.17 µM) | 2.83 µg/mL (≈ 8.1 µM) | 0.12 µg/mL (≈ 0.343 µM) | 5.89 µg/mL (≈ 16.9 µM) | – | – | – | – | – | – | – | – | – | – | – | – | – | – | – | – | –
3 | O=C(O)CN1C(=O)/C(=C/c2cc3ccccc3nc2Cl)SC1=S | > 30 µg/mL | > 30 µg/mL | > 30 µg/mL | > 30 µg/mL | 125 µg/mL (≈ 343 µM) | -7.84% | -22.6% | -8.62% | -17.2% | -24.5% | -12% | -12.1% | -8.37% | -10.4% | 13.8% | -75.5% | -16.1% | 125 µg/mL (≈ 343 µM) | 100 µg/mL (≈ 274 µM) | 100 µg/mL (≈ 274 µM) | inhibition of growth at 30 µg/mL [18]: 34.2%; inhibition of growth at 10 µg/mL [19]: 32.9%; inhibition of growth at 3 µg/mL [20]: 23.5%; IC50 [21]: > 30 µg/mL; IC90 [21]: > 30 µg/mL; IC50 [22]: > 30 µg/mL; IC90 [22]: > 30 µg/mL; IC50 [23]: > 30 µg/mL; IC90 [23]: > 30 µg/mL; IC50 [24]: > 30 µg/mL; IC90 [24]: > 30 µg/mL
4 | Clc1ccc(COC(Cn2ccnc2)c2ccc(Cl)cc2Cl)c(Cl)c1 (stereo not given) [MICONAZOLE] | – | – | – | – | 25 µg/mL (≈ 60.1 µM) | – | – | – | – | – | – | – | – | – | – | – | – | 25 µg/mL (≈ 60.1 µM) | 25 µg/mL (≈ 60.1 µM) | 25 µg/mL (≈ 60.1 µM) | MIC (Aspergillus flavus): 12.5 µg/mL (≈ 30 µM)
5 | O=C(O)CCN1C(=O)/C(=C/c2cc3cc(Cl)ccc3nc2Cl)SC1=S | > 30 µg/mL | > 30 µg/mL | > 30 µg/mL | > 30 µg/mL | – | -65.7% | 0.333% | -36.7% | -7.27% | -1.12% | 1.91% | 37.3% | 27.1% | 20.6% | -10% | 6.58% | 3.17% | 200 µg/mL (≈ 484 µM) | 200 µg/mL (≈ 484 µM) | 150 µg/mL (≈ 363 µM) | inhibition of growth at 30 µg/mL [18]: 56.5%; inhibition of growth at 10 µg/mL [19]: 25.7%; inhibition of growth at 3 µg/mL [20]: 13.7%; IC50 [21]: > 30 µg/mL; IC90 [21]: > 30 µg/mL; IC50 [22]: > 30 µg/mL; IC90 [22]: > 30 µg/mL; IC50 [23]: > 30 µg/mL; IC90 [23]: > 30 µg/mL; IC50 [24]: > 30 µg/mL; IC90 [24]: > 30 µg/mL; MIC (Aspergillus flavus): 100 µg/mL (≈ 242 µM)
